Test results: ChEMBL document CHEMBL1125878, “Aminoalkynyldithianes. A new class of calcium channel blockers” (J Med Chem, 1991)

Key:
Format in all cases: functional
Cavia porcellus [1] = species on record: Cavia porcellus; test: Antagonism of calcium-induced contractions of guinea pig ileal strips
Method in brief: (§1)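 Guinea pig ileal strips held at 0.5 g resting tension, equilibrated 60 min, isometric recording. Depolarized with KCl (80 mM) 6 min, then cumulative CaCl2 0.2-8.0 mM; wash, control curve, then curves with three drug concentrations added right after KCl (6 min). Kb = concentration giving 2-fold rightward shift, from EC50 ratios; means of 3-10 experiments ± SE.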

[2] = The compound was tested for inhibition of calcium influx into neuronal (NG108-15) cells; details: Mus musculus
Method in brief: (§2)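 NG108-15 cells, differentiated with dibutyryl cAMP (1.0 mM, 4 days), loaded with Quin 2-AM (100 μM) 1 h at 37 °C, washed. Suspensions (ca. 3 × 10^6 cells) at 37 °C preincubated 1 min with drug, then depolarized with KCl (50 mM); fluorescence ex 339/em 492 nm. IC50 = half-maximal fluorescence decrease, logit analysis; means ± SE.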

Cavia porcellus [3] = species on record: Cavia porcellus; test: The compound was tested for antagonism of calcium-induced contractions of guinea pig ileal strips.; method in brief: as §1
[4] = The compound was tested for inhibition of calcium influx into neuronal (NG108-15) cells.; details: Mus musculus; method in brief: as §2

| SMILES | Kb (Cavia porcellus [1]) | also measured |
| --- | --- | --- |
| CCN(C)CC#CCCC1(C2(O)c3ccccc3Oc3ccccc32)SCCCS1 | 1510 nM | – |
| CN(CC#CCCC1(C2(O)c3ccccc3Sc3ccccc32)SCCCS1)CCCc1ccccc1 | 4160 nM | – |
| COc1ccc(CCN(C)CC#CCCC(O)(c2ccccc2)C2SCCCS2)cc1OC (stereo not drawn) | 1230 nM | IC50 [2]: 1.8 µM |
| CN(CC#CCCC1SCCCS1)CCCCc1ccccc1 | 3430 nM | – |
| CN(CC#CCCC1SCCCS1)Cc1ccc2ccccc2c1 | 8330 nM | – |
| CCN(CC)CC#CCCC1(C2(O)CCCc3ccccc32)SCCCS1 (stereo not drawn) | 830 nM | – |
| CN(CC#CCCC1SCCCS1)Cc1ccccc1 | 8020 nM | – |
| CCN(CC)CC#CCCCC1(C2(O)c3ccccc3Oc3ccccc32)SCCCS1 | 170 nM | IC50 [2]: 1 µM |
| CCN(CC)CC#CCCC1(C2(O)c3ccccc3CCc3ccccc32)SCCCS1 | 1270 nM | – |
| CCCN(CC#CCC1(c2ccccc2)SCCCS1)CCC | 1010 nM | IC50 [2]: 1.7 µM |
| CCN(CC)CC#CCCCCC1SCCCS1 | > 5000 nM | – |
| CCCN(CC#CCCCC1(C2(O)c3ccccc3Oc3ccccc32)SCCCS1)CCC | 470 nM | – |
| CCCN(CC#CCCCC1(C2(O)c3ccccc3Sc3ccccc32)SCCCS1)CCC | 770 nM | – |
| CCN(C)CC#CCCC1SCCCS1 | – | IC50 [2]: > 10 µM |
| CN(CC#CCCC1(C2(O)c3ccccc3Sc3ccccc32)SCCCS1)CCCCc1ccccc1 | 3400 nM | – |
| CN(C)CC#CCCC1(C2(O)c3ccccc3Oc3ccccc32)SCCCS1 | 1150 nM | – |
| CN(CC#CCCC1(C(O)(c2ccccc2)C2CCCCC2)SCCCS1)CCc1ccccc1 (stereo not drawn) | 3750 nM | – |
| CCN(CC)CC#CCC1(c2ccccc2)SCCCS1 | 4270 nM | IC50 [2]: 6.4 µM |
| OC1(C2(CCC#CCN3CCCCC3)SCCCS2)c2ccccc2Sc2ccc(Cl)cc21 (stereo not drawn) | 6090 nM | – |
| CN(CC#CCCC1(C(O)(c2ccccc2)c2ccccc2)SCCCS1)CCc1ccccc1 | 2650 nM | – |
| CCN(CC)CC#CCCC1(C(O)(c2ccccc2)C2CCCCC2)SCCCS1 (stereo not drawn) | 1140 nM | – |

| SMILES | Kb (Cavia porcellus [1]) | also measured |
| --- | --- | --- |
| CCN(CC)CC#CCCC1(C(O)(c2ccccc2)C2CCCC2)SCCCS1 (stereo not drawn) | 980 nM | – |
| CN(CC#CCCC1(C2(O)c3ccccc3Oc3ccccc32)SCCCS1)CCCc1ccccc1 | 3090 nM | – |
| CCN(CC#CCCC1(C2(O)c3ccccc3Oc3ccccc32)SCCCS1)C(C)C | 460 nM | – |
| CN(CC#CCCC1SCCCS1)CCc1ccccc1 | 2270 nM | – |
| CCN(CC)CC#CCCC1(c2ccccc2)SCCCS1 | 900 nM | IC50 [2]: 6.8 µM |
| CN(CC#CCCC1(c2ccccc2)SCCCS1)CCc1ccccc1 | 1740 nM | IC50 [2]: 5.4 µM |
| CN(CC#CCCCC1SCCCS1)CCc1ccccc1 | 4150 nM | – |
| CCN(CC)CC#CCCC1(C2(O)CCOc3ccccc32)SCCCS1 (stereo not drawn) | 1940 nM | – |
| OC1(C2(CCC#CCN3CCCCC3)SCCCS2)c2ccccc2Oc2ccccc21 | 390 nM | IC50 [2]: 6.4 µM |
| CCN(CC)CC#CCCC(O)(c1ccccc1)C1SCCCS1 (stereo not drawn) | 6700 nM | IC50 [2]: 17.7 µM |
| CCN(CC)CC#CCCC1(C2(O)c3ccccc3Oc3ccccc32)SCCCS1 | 160 nM | IC50 [2]: 2.3 µM |
| OCCN1CCN(CC#CCCC2SCCCS2)CC1 | > 10000 nM | – |
| CN(C)CC#CCCC1(C2(O)c3ccccc3Sc3ccc(Cl)cc32)SCCCS1 (stereo not drawn) | 2330 nM | – |
| CN(CC#CCCC1(C2(O)c3ccccc3Sc3ccc(Cl)cc32)SCCCS1)CCCc1ccccc1 (stereo not drawn) | > 7000 nM | – |
| COc1ccc(CCN(C)CC#CCC2(c3ccccc3)SCCCS2)cc1OC | 1170 nM | IC50 [2]: 1.5 µM |
| CN(CC#CCCC(O)(c1ccccc1)C1SCCCS1)CCc1ccccc1 (stereo not drawn) | 2250 nM | IC50 [2]: 1.6 µM |
| CCN(C)CC#CCCC1(C2(O)c3ccccc3Sc3ccccc32)SCCCS1 | 570 nM | – |
| OC1(C2(CCC#CCN3CCCCC3)SCCCS2)c2ccccc2Sc2ccccc21 | 3660 nM | – |
| COc1ccc(N(C)CC#CCCC2SCCCS2)cc1OC | 2220 nM | – |
| CN(CC#CCCC1(C2(O)c3ccccc3Oc3ccccc32)SCCCS1)CCCCc1ccccc1 | 1900 nM | – |
| CN(C)CC#CCCC1(C2(O)c3ccccc3Sc3ccccc32)SCCCS1 | 680 nM | – |

| SMILES | Kb (Cavia porcellus [1]) | also measured |
| --- | --- | --- |
| CC(C)N(CC#CCCCC1(C2(O)c3ccccc3Oc3ccccc32)SCCCS1)C(C)C | 200 nM | IC50 [2]: 4.6 µM |
| CN(CC#CCCC1SCCCS1)CCc1ccc2ccccc2c1 | 4730 nM | – |
| CN(CC#CCCCC1SCCCS1)Cc1ccccc1 | 4450 nM | – |
| CN(CC#CCCC1(C(O)(c2ccccc2)c2ccccc2)SCCCS1)Cc1ccccc1 | 3170 nM | – |
| CCN(C)CC#CCCC1(C2(O)c3ccccc3Sc3ccc(Cl)cc32)SCCCS1 (stereo not drawn) | 2530 nM | – |
| CCN(CC)CC#CCCC1(C2(O)c3ccccc3Sc3ccc(Cl)cc32)SCCCS1 (stereo not drawn) | 330 nM | – |
| CCCN(CC#CCCCC1SCCCS1)CCC | 7500 nM | – |
| CCN(CC)CC#CCCC1(C(c2ccccc2)c2ccccc2)SCCCS1 | 500 nM | – |
| CCN(CC)CC#CCCC1(C2(O)c3ccccc3Sc3ccccc32)SCCCS1 | 130 nM | – |
| CCN(CC)CC#CCCCCC1(C2(O)c3ccccc3Oc3ccccc32)SCCCS1 | 1740 nM | – |
| CCN(CC)CC#CCCC1(Cc2ccccc2)SCCCS1 | 1960 nM | – |
| CN(CC#CCCC1SCCCS1)CCCc1ccccc1 | 2980 nM | – |
| CN1CCN(CC#CCCC2(C3(O)c4ccccc4Oc4ccccc43)SCCCS2)CC1 | 490 nM | – |
| CCN(CC)CC#CCCC1(C2(O)c3ccccc3C=Cc3ccccc32)SCCCS1 | 300 nM | – |
| CN(CC#CCCC1SCCCS1)CCc1cccc2ccccc12 | 1520 nM | – |
| CN(CC#CCCC1(C(O)(c2ccccc2)c2ccccc2)SCCCS1)CCCc1ccccc1 | 1630 nM | – |
| COc1ccc(CCN(C)CC#CCCC(O[Si](C)(C)C)(c2ccccc2)C2SCCCS2)cc1OC (stereo not drawn) | 570 nM | – |
| CCN(CC)CC#CCCC1(C(C)(O)c2ccccc2)SCCCS1 (stereo not drawn) | 2510 nM | – |
| COc1ccc([C@@H]2Sc3ccccc3N(CCN(C)C)C(=O)[C@@H]2OC(C)=O)cc1 [DILTIAZEM] | – | Kb (Cavia porcellus [3]): 47 nM; IC50 [4]: 14.9 µM |
| CCOC(=O)C1=C(C)NC(C)=C(C(=O)OC)C1c1cccc([N+](=O)[O-])c1 (stereo not drawn) [NITRENDIPINE] | 2 nM | IC50 [2]: 0.016 µM |
| COc1ccc(CCN(C)CCCC(C#N)(c2ccc(OC)c(OC)c2)C(C)C)cc1OC (stereo not drawn) [VERAPAMIL] | 20 nM | IC50 [2]: 6.5 µM |
